In ChEMBL document CHEMBL4270555, “Synthesis and biological evaluation of magnolol derivatives as melatonergic receptor agonists with potential use in depression” (Eur J Med Chem, 2018):
Calls of active or inactive are those of the source. The calls are words filed in the database; no cut-off is given here.

Experiments:
[1] = Drug metabolism in Sprague-Dawley rat feces assessed as (2S,3S,4S,5R,6S)-6-(5'-allyl-5-(1-hydroxyallyl)-2'-((2S,3R,4S,5S,6R)-3,4,5-trihydroxy-6-(hydroxymethyl)tetrahydro-2H-pyran-2-yloxy)biphenyl-2-yloxy)-3,4,5-trihydroxytetrahydro-2H-pyran-2-carboxylic acid formation at 100 mg/kg, po by UPLC-IT-TOF-MS analysis; assay type: ADME, organism-based; conditions: in vivo
Method in brief: (§1)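 Rats (n = 6) housed in metabolic cages received 100.0 mg/kg orally; controls received 0.5% CMC-Na. Plasma, urine and faeces were collected and analyzed by LC-IT-TOF-MS on a C18 column at 30 °C. Gradient 5–100% acetonitrile with 0.05% formic acid over 18 min at 0.2 mL/min; positive and negative ion MS/MS.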

[2] = Drug metabolism in Sprague-Dawley rat urine assessed as 5'-acryloyl-2'-hydroxy-5-propionylbiphenyl-2-yl hydrogen sulfate formation at 100 mg/kg, po by UPLC-IT-TOF-MS analysis; assay type: ADME, organism-based; conditions: in vivo
Method in brief: (§2)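 Male/unspecified SD rats (n = 6) housed individually in metabolic cages, dosed orally at 100.0 mg/kg; controls given 0.5% CMC-Na orally. Plasma, urine and faeces collected. LC-IT-TOF-MS on C18 column at 30 °C, formic acid (0.05%) water/acetonitrile gradient 5–100% B over 18 min, 0.2 mL/min; positive and negative ion modes with automatic MS/MS.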

[3] = Drug metabolism in Sprague-Dawley rat plasma assessed as (2S,3S,4S,5R,6S)-6-(5-acryloyl-2'-hydroxy-5'-(1-hydroxyallyl)biphenyl-2-yloxy)-3,4,5-trihydroxytetrahydro-2H-pyran-2-carboxylic acid formation at 100 mg/kg, po by UPLC-IT-TOF-MS analysis; assay type: ADME, organism-based; conditions: in vivo; method in brief: as §1
[4] = Drug metabolism in Sprague-Dawley rat feces assessed as (2S,3S,4S,5R,6S)-3,4,5-trihydroxy-6-(5-(1-hydroxyallyl)-5'-(1-hydroxypropyl)-2'-((2S,3R,4S,5S,6R)-3,4,5-trihydroxy-6-(hydroxymethyl)tetrahydro-2H-pyran-2-yloxy)biphenyl-2-yloxy)tetrahydro-2H-pyran-2-carboxylic acid formation at 100 mg/kg, po by UPLC-IT-TOF-MS analysis; assay type: ADME, organism-based; conditions: in vivo; method in brief: as §1
[5] = Drug metabolism in Sprague-Dawley rat plasma assessed as (2R,2'R,3S,3'S,4S,4'S,5R,5'R,6S,6'S)-6,6'-(5,5'-diallylbiphenyl-2,2'-diyl)bis(oxy)bis(2-(hydroxymethyl)tetrahydro-2H-pyran-3,4,5-triol) formation at 100 mg/kg, po by UPLC-IT-TOF-MS analysis; assay type: ADME, organism-based; conditions: in vivo; method in brief: as §1
[6] = Drug metabolism in Sprague-Dawley rat feces assessed as 1-(2'-hydroxy-5'-(1-hydroxyallyl)-6-((2S,3R,4S,5S,6R)-3,4,5-trihydroxy-6-(hydroxymethyl)tetrahydro-2H-pyran-2-yloxy)biphenyl-3-yl)prop-2-en-1-one formation at 100 mg/kg, po by UPLC-IT-TOF-MS analysis; assay type: ADME, organism-based; conditions: in vivo; method in brief: as §1
Mus musculus [7] = test: Increase in norepinephrine level in Kunming mouse frontal cortex at 40 mg/kg, po treated for 7 days by HPLC-ECD analysis; assay type: functional, organism-based
Method in brief: (§3)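 Male Kunming mice (18–20 g) given vehicle or 40 mg/kg for 7 days, then killed by cervical dislocation. Frontal cortex, hippocampus, striatum, hypothalamus and thalamus dissected on ice, homogenized in ice-cold 0.2 M perchloric acid with 0.1 mM EDTA, centrifuged 15,000 rpm, 20 min, 4 °C. Supernatant analysed by HPLC-ECD at +0.50 V; phosphate/octanesulfonate mobile phase pH 3.0 with 12% methanol. Levels in ng/g, mean ± SEM.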

Mus musculus [8] = test: Effect on 5-hydroxytryptamine level in Kunming mouse frontal cortex at 40 mg/kg, po treated for 7 days by HPLC-ECD analysis; assay type: functional, organism-based; method in brief: as §3
[9] = Drug metabolism in Sprague-Dawley rat plasma assessed as 5,5'-diallyl-2'-((2S,3R,4S,5S,6R)-3,4,5-trihydroxy-6-(hydroxymethyl)tetrahydro-2H-pyran-2-yloxy)biphenyl-2-yl hydrogen sulfate formation at 100 mg/kg, po by UPLC-IT-TOF-MS analysis; assay type: ADME, organism-based; conditions: in vivo; method in brief: as §2
[10] = target: Melatonin receptor type 1A (Homo sapiens, UniProt P48039); test: Agonist activity at human MT1 receptor expressed in HEK293 cells at 1 mM after 24 hrs by Fluo-8 dye-based calcium assay relative to control; assay type: functional, cell-based
Method in brief: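 Fluo-8 calcium assay in HEK293 cells stably expressing human MT1 or MT2, seeded 4×10^4/well and incubated 24 h. Compounds tested at 1.00 mM, agomelatine positive control at 3.33 µM; fluorescence at ex 485/em 525 nm. Agonism expressed as mean ± SD, n = 3.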

[11] = Drug metabolism in Sprague-Dawley rat plasma assessed as (2S,3S,4S,5R,6S)-3,4,5-trihydroxy-6-(5-(1-hydroxyallyl)-5'-(1-hydroxypropyl)-2'-((2S,3R,4S,5S,6R)-3,4,5-trihydroxy-6-(hydroxymethyl)tetrahydro-2H-pyran-2-yloxy)biphenyl-2-yloxy)tetrahydro-2H-pyran-2-carboxylic acid formation at 100 mg/kg, po by UPLC-IT-TOF-MS analysis; assay type: ADME, organism-based; conditions: in vivo; method in brief: as §1
Mus musculus [12] = test: Increase in ratio of 3,4-dihydroxyphenylacetic acid and 4-hydroxy-3-methoxyphenylacetic acid to dopamine level in Kunming mouse hypothalamus at 40 mg/kg, po treated for 7 days by HPLC-ECD analysis; assay type: functional, organism-based; method in brief: as §3
[13] = Drug metabolism in Sprague-Dawley rat urine assessed as 5,5'-diallyl-2'-hydroxybiphenyl-2-yl hydrogen sulfate formation at 100 mg/kg, po by UPLC-IT-TOF-MS analysis; assay type: ADME, organism-based; conditions: in vivo; method in brief: as §2
Mus musculus [14] = test: Increase in norepinephrine level in Kunming mouse hypothalamus at 40 mg/kg, po treated for 7 days by HPLC-ECD analysis; assay type: functional, organism-based; method in brief: as §3
[15] = Drug metabolism in Sprague-Dawley rat plasma assessed as 2'-hydroxy-5'-(1-hydroxyallyl)-5-propylbiphenyl-2-yl hydrogen sulfate formation at 100 mg/kg, po by UPLC-IT-TOF-MS analysis; assay type: ADME, organism-based; conditions: in vivo; method in brief: as §1
Mus musculus [16] = test: Increase in 3,4-dihydroxyphenylacetic acid level in Kunming mouse hypothalamus at 40 mg/kg, po treated for 7 days by HPLC-ECD analysis; assay type: functional, organism-based; method in brief: as §3
[17] = Drug metabolism in Sprague-Dawley rat feces assessed as (2R,2'R,3S,3'S,4S,4'S,5R,5'R,6S,6'S)-6,6'-(5,5'-diallylbiphenyl-2,2'-diyl)bis(oxy)bis(2-(hydroxymethyl)tetrahydro-2H-pyran-3,4,5-triol) formation at 100 mg/kg, po by UPLC-IT-TOF-MS analysis; assay type: ADME, organism-based; conditions: in vivo; method in brief: as §1
[18] = Drug metabolism in Sprague-Dawley rat plasma assessed as 5-allyl-5'-(1-hydroxyallyl)-2'-((2S,3R,4S,5S,6R)-3,4,5-trihydroxy-6-(hydroxymethyl)tetrahydro-2H-pyran-2-yloxy)biphenyl-2-yl hydrogen sulfate formation at 100 mg/kg, po by UPLC-IT-TOF-MS analysis; assay type: ADME, organism-based; conditions: in vivo; method in brief: as §2
[19] = Drug metabolism in Sprague-Dawley rat feces assessed as 5-allyl-5'-(1-hydroxyallyl)-2'-((2S,3R,4S,5S,6R)-3,4,5-trihydroxy-6-(hydroxymethyl)tetrahydro-2H-pyran-2-yloxy)biphenyl-2-yl hydrogen sulfate formation at 100 mg/kg, po by UPLC-IT-TOF-MS analysis; assay type: ADME, organism-based; conditions: in vivo; method in brief: as §1
[20] = Drug metabolism in Sprague-Dawley rat urine assessed as 5,5'-bis(1-hydroxyallyl)biphenyl-2,2'-diol formation at 100 mg/kg, po by UPLC-IT-TOF-MS analysis; assay type: ADME, organism-based; conditions: in vivo; method in brief: as §2
[21] = Drug metabolism in Sprague-Dawley rat feces assessed as (2S,3R,4S,5S,6R)-2-(5'-allyl-2'-hydroxy-5-(1-hydroxyallyl)biphenyl-2-yloxy)-6-(hydroxymethyl)tetrahydro-2H-pyran-3,4,5-triol formation at 100 mg/kg, po by UPLC-IT-TOF-MS analysis; assay type: ADME, organism-based; conditions: in vivo; method in brief: as §1

Sequence of Melatonin receptor type 1A (P48039 whole entry): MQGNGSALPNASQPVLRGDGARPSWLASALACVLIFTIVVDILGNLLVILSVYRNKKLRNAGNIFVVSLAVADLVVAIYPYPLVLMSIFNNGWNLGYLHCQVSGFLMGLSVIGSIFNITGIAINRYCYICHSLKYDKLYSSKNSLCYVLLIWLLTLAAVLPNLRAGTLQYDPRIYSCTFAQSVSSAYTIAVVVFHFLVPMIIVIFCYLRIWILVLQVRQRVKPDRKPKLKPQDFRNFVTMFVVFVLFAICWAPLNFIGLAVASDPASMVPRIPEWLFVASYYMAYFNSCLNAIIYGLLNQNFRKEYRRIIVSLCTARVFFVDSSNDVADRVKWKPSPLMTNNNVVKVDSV

For `C=CCc1ccc(O)c(-c2cc(CC=C)ccc2O[C@@H]2O[C@H](CO)[C@@H](O)[C@H](O)[C@H]2O)c1`, which Drug metabolism [1] is on record?
The Drug metabolism was “Metabolite_Detected”.

What about the Drug metabolism [2] of the same compound?
The Drug metabolism was “Metabolite_Detected”.

What about the Drug metabolism [3] of the same compound?
Its Drug metabolism is “Metabolite_Notdetected”.

What about the Drug metabolism [4] of the same compound?
Its Drug metabolism is “Metabolite_Detected”.

And the Drug metabolism [5]?
Its Drug metabolism is “Metabolite_Notdetected”.

What about the Drug metabolism [6] of the same compound?
Its Drug metabolism is “Metabolite_Notdetected”.

What about the Activity (Mus musculus [7]) of the same compound?
Its Activity is “Active”.

What about the Activity (Mus musculus [8]) of the same compound?
The Activity was “inactive”.

And the Drug metabolism [9]?
Its Drug metabolism is “Metabolite_Notdetected”.

What about the Activity [10] of the same compound?
The Activity was 108%.

What about the Drug metabolism [11] of the same compound?
Its Drug metabolism is “Metabolite_Notdetected”.

And the Activity (Mus musculus [12])?
Its Activity is “Active”.

What about the Drug metabolism [13] of the same compound?
Its Drug metabolism is “Metabolite_Notdetected”.

What about the Activity (Mus musculus [14]) of the same compound?
The Activity was “Active”.

And the Drug metabolism [15]?
Its Drug metabolism is “Metabolite_Notdetected”.

And the Activity (Mus musculus [16])?
Its Activity is “Active”.

What about the Drug metabolism [17] of the same compound?
Its Drug metabolism is “Metabolite_Detected”.

What about the Drug metabolism [18] of the same compound?
The Drug metabolism was “Metabolite_Notdetected”.

And the Drug metabolism [19]?
The Drug metabolism was “Metabolite_Detected”.

What about the Drug metabolism [20] of the same compound?
Its Drug metabolism is “Metabolite_Detected”.

And the Drug metabolism [21]?
Its Drug metabolism is “Metabolite_Notdetected”.
